Assay results from different studies.
Compare with care: the assays were run in different laboratories.
CDK4: Cyclin-dependent kinase 4 (CDK4, Homo sapiens, UniProt P11802)
CDK4 with cyclin D1: Cyclin-dependent kinase 4, with cyclin D1 (CDK4, Homo sapiens, UniProt P11802)
CDK4 with cyclin D3: Cyclin-dependent kinase 4, with cyclin D3 (CDK4, Homo sapiens, UniProt P11802)

SMILES	target	assay	conditions	endpoint	result
CCOC(=O)[C@H]1Cc2c(cc([N+](=O)[O-])cc2[N+](=O)[O-])[C@H](O)[C@]12C(=O)Nc1cc(Cl)ccc12	CDK4	cell-free assay, inhibitor, TR-FRET	1 µM	inhibition	38.6%
Cc1nn(C)cc1-c1nc2c(N3CCN(Cc4ccc(Cl)cc4)CC3)c(Cl)cnc2[nH]1	CDK4 with cyclin D1	binding, competition with immobilised ligand	1 µM	remaining binding	76%
Cn1cncc1[C@@](O)(COc1ccc(C#N)cc1-c1ccc(OC(F)(F)F)cc1)c1ccc(C#N)cc1	CDK4 with cyclin D3	cell-free assay, competition with immobilised ligand	1 µM	remaining binding	92%
CCOC(=O)[C@H]1Cc2c(cc([N+](=O)[O-])cc2[N+](=O)[O-])[C@@H](O)[C@@]12C(=O)Nc1c(F)cccc12	CDK4	cell-free assay, inhibitor, TR-FRET	1 µM	inhibition	52.6%
CC(C)(C)c1cc(C=C(C#N)C#N)cc(Br)c1O	CDK4 with cyclin D3	enzyme activity, inhibitor	0.5 µM	remaining activity	96.5%
N#CC1(c2ccccn2)CCN(Cc2cc(C(=O)O)c(=O)n3ccccc23)CC1	CDK4	cell-free assay, competition with immobilised ligand	1 µM	remaining binding	94%
Nc1ncc(-c2nc(N3CCOCC3)nc(N3CCOCC3)n2)c(C(F)F)n1	CDK4 with cyclin D1	binding, competition with immobilised ligand	10 µM	remaining binding	100%
CCOC(=O)[C@H]1Cc2c(cc([N+](=O)[O-])cc2[N+](=O)[O-])[C@@H](O)[C@@]12C(=O)Nc1ccc(Br)cc12	CDK4	cell-free assay, inhibitor, TR-FRET	1 µM	inhibition	76.3%
O=c1[nH]c2ccccc2n1C1CCN(Cc2ccc(-c3[nH]c4cc5ncnc5cc4nc3-c3ccccc3)cc2)CC1	CDK4 with cyclin D1	cell-free assay	0.5 µM	remaining signal	108%
